# Screening data as filed in PubChem BioAssay.
# PAD4 inh – human PAD4 inhibitors, primary screen, biochemical, fluorescence polarization, 1536-well format | recombinant PAD4, RCA probe fluorescence polarization | Protein-arginine deiminase type-4 (Homo sapiens), Q9UM07 | hit rate 0.41% among 330,000 | inhibition, % at 6.36 µM | AID 485272, 2010;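 active = percent inhibition above a cutoff equal to the mean of all tested compounds plus 3 SD, cut at about 15% in these data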
# PRMT1 FP inh – PRMT1 methyltransferase inhibitors, primary screen, biochemical, fluorescence polarization; hit rate 1.3% among 370,000; inhibition, % at 2.79 µM; Protein arginine N-methyltransferase 1 (Homo sapiens), Q99873; recombinant PRMT1, activity-based probe fluorescence polarization;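 active = inhibition above about 21% made by adding two undisclosed values, limit read from the data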
# Target sequence (Q99873 whole entry, looked up): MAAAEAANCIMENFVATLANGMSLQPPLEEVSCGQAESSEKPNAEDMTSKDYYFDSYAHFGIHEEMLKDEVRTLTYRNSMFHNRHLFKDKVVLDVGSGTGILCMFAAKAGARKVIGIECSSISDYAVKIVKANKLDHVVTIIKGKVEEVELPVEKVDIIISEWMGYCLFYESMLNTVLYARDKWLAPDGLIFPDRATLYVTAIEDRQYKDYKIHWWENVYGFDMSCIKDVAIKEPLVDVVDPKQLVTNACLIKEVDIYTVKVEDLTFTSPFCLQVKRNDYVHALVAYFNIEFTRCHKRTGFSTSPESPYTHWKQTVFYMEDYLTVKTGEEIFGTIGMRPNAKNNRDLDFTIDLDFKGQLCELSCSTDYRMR
# Fh CTSL1 inh – Fasciola hepatica cathepsin L1 inhibitors, primary screen, counter-screen for PFM18AAP inhibitor project, biochemical, QFRET, fluorogenic peptide substrate. recombinant F. hepatica cathepsin L1, Z-Leu-Arg-MCA fluorescence. inhibition, % at 5.96 µM. hit rate 0.49% among 300,000. AID 1906, 2009;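 active = inhibition above the mean of all tested compounds plus 3 SD, set per screening campaign, cut at about 17% in these data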
# GSTO1 counter – inhibitors of recombinant GSTO1, primary screen, counter-screen for RBBP9 inhibitor project, biochemical, fluorescence polarization; activity-based probe fluorescence polarization; hit rate 1.1% among 300,000; inhibition, % at 5.96 µM; Glutathione S-transferase omega-1 (Homo sapiens), P78417;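 active = inhibition above the campaign mean inhibition plus 3 SD, cut at about 35% in these data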
# Target sequence (P78417 whole entry, looked up): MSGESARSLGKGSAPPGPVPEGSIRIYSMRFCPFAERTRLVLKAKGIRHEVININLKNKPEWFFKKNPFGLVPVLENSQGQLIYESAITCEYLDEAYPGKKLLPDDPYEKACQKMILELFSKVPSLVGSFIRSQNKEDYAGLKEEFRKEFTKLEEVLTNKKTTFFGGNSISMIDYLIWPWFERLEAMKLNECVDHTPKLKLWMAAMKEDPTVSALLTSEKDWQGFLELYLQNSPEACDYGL
# TDP2 absorb – human TDP2 enzyme inhibitors, primary screen, biochemical, epi absorbance, recombinant enzyme. AID 720702, 2013. inhibition, % at 12.8 µM. hit rate 0.34% among 370,000. Tyrosyl-DNA phosphodiesterase 2 (Homo sapiens), O95551. T5PNP hydrolysis, p-nitrophenol absorbance 415 nm;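 active = inhibition above the mean of all tested compounds plus 3 SD, set per campaign, cut at about 25% in these data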
#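 Incubation: 2 h at 37 °C; Test system: recombinant human TDP2; Quantity: enzyme 120 nM; Read-out basis: percent inhibition; Medium: 50 mM Tris-HCl pH 7.5 with Mg2+, KCl, DTT, BSA; Repeats: single replicate; Compound: 12.8 µM single point, 1% DMSO; Signal: epi absorbance; Reagent: 5 mM T5PNP chromogenic substrate; Benchmarks: no-enzyme high, DMSO-plus-enzyme low.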
# PAD4 FP conf – human PAD4 inhibitors, confirmation, biochemical, fluorescence polarization. shares compounds with PAD4 inh. recombinant PAD4, RCA probe fluorescence polarization. inhibition, % at 6.36 µM. hit rate 28% among 1,200;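 active = mean inhibition across replicates above the hit cutoff set by the earlier primary screen, cut at about 15% in these data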;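 also: inhibitors block active-site labeling by the probe so polarization falls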
# A number is an active result; - = inactive; . = no result shown. Shown are actives, neighbours in structure and some others; about 2.5% of the full set was active somewhere.
SMILES,PAD4 inh,PRMT1 FP inh,Fh CTSL1 inh,GSTO1 counter,TDP2 absorb,PAD4 FP conf
Cc1cc(-c2nnc(SCC(=O)Nc3ccc(F)c(F)c3)n2N)n[nH]1,52,-,-,-,-,-
O=c1[nH]c(N2CCOCC2)cc2ccccc12,20,-,56,-,-,-
O=C(NC1CCCCN(Cc2cccc(Cl)c2)C1=O)c1cccc([N+](=O)[O-])c1 (centres undefined),.,-,.,.,-,.
CCSc1nc2cc(S(=O)(=O)N3CCOCC3)ccc2o1,-,-,.,.,-,.
CCN1/C(=C/c2ccc3cc(C)ccc3[n+]2CC)Sc2ccccc21,-,-,-,-,-,.
O=C1C(Cl)=C(NCCc2ccccc2)C(=O)N1CCc1ccccc1,-,-,-,-,-,.
Oc1ccc(Nc2ccc3ccccc3c2)cc1,.,-,.,.,-,.
CC1CC(C)(C)N2C(=O)C3(Nc4ccccc4S3)c3cccc1c32 (centres undefined),23,.,-,-,.,28
Cc1ccc(-c2cc(C(=O)N3CCN(C(=O)c4ccco4)CC3)[nH]n2)c(C)c1,-,-,-,-,-,.
CNC(=S)N/N=C/c1c(C(=O)OC)cnn1-c1ccc(Cl)cc1,.,-,.,.,-,.
COc1ccc(NC(=O)Nc2c[nH]c(=O)[nH]c2=O)cc1,15,-,-,-,-,-
CC(=O)Nc1ccc(C(/C=C/c2ccccc2)Cc2ccccc2)cc1 (centres undefined),.,-,.,.,-,.
CCN1CC2=C(OC(N)=C(C#N)C2c2ccccc2)/C(=C\c2ccccc2)C1 (centres undefined),24,-,-,-,-,19
COC(=O)c1cn(-c2ccc(-c3noc4c3C(=O)N(CC(=O)N3CCOCC3)CC4)cc2)nn1,.,-,.,.,-,.
C=CCOc1ccc(C2OC34CCCCC3C(C#N)(C#N)C2(C#N)C(=N)O4)cc1 (centres undefined),15,.,-,-,.,-
CCc1ccc(/C=N/n2c(COc3ccccc3)n[nH]c2=S)cc1,32,-,-,-,-,-
CCN(C(=O)c1cccc2c1-c1ccccc1C2=O)c1ccccc1,.,-,.,.,-,.
COCCn1c(=S)[nH]c2cc(OC)c(OC)cc2c1=O,43,-,-,-,-,-
CC(C)c1cccc(C(C)C)c1NC(=O)CN1C(=O)NC2(CCCCCCC2)C1=O,18,-,.,.,-,-
O=C(Nc1ccccc1)C(=O)Nc1cccnc1,18,-,-,-,-,-
CCCC(=O)OC12CCCN(C1)/C(=C/c1cccc(N(C)C)c1)C2 (centres undefined),.,-,.,.,-,.
Cc1ccc(NC(=O)CCc2ccc(C)o2)c(C)c1,-,-,-,-,-,.
O=C(Cn1nnc(-c2ccccc2F)n1)Nc1ccc(Cl)c(Cl)c1,.,-,.,.,-,.
CCOC(=O)c1c(C)[nH]c(C)c1C(=O)COC(=O)CNC(=O)C1CCCCC1,-,-,54,-,-,.
CC(=O)NC(=S)c1c(N)n(Cc2ccccc2)c(=O)n(C)c1=O,-,.,-,-,.,.
SMILES,PAD4 inh,PRMT1 FP inh,Fh CTSL1 inh,GSTO1 counter,TDP2 absorb,PAD4 FP conf
CCOC(=O)[C@]12CCCCC/C=C\1N(Cc1ccc(OC)cc1)C(=O)[C@H]2CC(=O)NCc1cccc(C(F)(F)F)c1,.,-,.,.,-,.
O=C1c2ccccc2C(=O)C12OC2c1ccc(Cl)cc1Cl (centres undefined),36,-,-,-,-,40
Cc1cccc(NC(=O)C(CC(C)C)NC(=O)C2CCC(C)CC2)n1 (centres undefined),20,-,-,-,-,-
Cc1cc(C(=O)N/N=C/c2ccc(-c3cccc(Cl)c3Cl)o2)n[nH]1,-,-,-,-,-,.
CC(C)C(C(=O)NC1CCCC1)N(CC1CCCO1)C(=O)CNS(=O)(=O)c1ccccc1 (centres undefined),26,-,-,-,-,-
COc1ccc(C(=O)NNC(=S)NC(=O)c2cc(-c3ccccc3)nc3ccccc23)cc1,15,-,-,-,-,-
Cc1c([N+](=O)[O-])cnc(Sc2ccccc2)c1[N+](=O)[O-],26,-,-,-,-,-
Fc1ccc(Cn2ccc3ccc(-c4ccc5ccn(Cc6ccccc6)c5c4)cc32)cc1,.,-,.,.,-,.
Cc1ccc(NC(=O)C2CCCN(c3nnc(-n4cccc4)s3)C2)cc1C (centres undefined),.,-,.,.,-,.
CCOC(=O)CNC(=O)c1sc(NC(=O)c2cccc(F)c2)nc1C,25,-,-,-,-,-
O=C(CSC1CS(=O)(=O)c2cc([N+](=O)[O-])ccc21)NNC(=O)c1ccccc1 (centres undefined),-,-,-,-,-,.
O=[N+]([O-])c1ccc2nc(-c3ccccc3)n(OCc3ccc(Cl)cc3)c2c1,84,-,-,-,-,-
COc1cc(CN2CCN(Cc3ccc(SC)cc3)CC2)cc(OC)c1O,-,-,-,-,-,.
COC(=O)c1sccc1NC(=O)c1ccc(OC)cc1OC,25,-,-,-,-,-
CCOC(=O)CNC(=O)c1sc(NC(=O)c2ccccc2F)nc1C,-,-,-,-,-,.
CC(=O)N1c2ccccc2N=C(c2ccc(C(F)(F)F)cc2)C1C(=O)NC1CCCC1 (centres undefined),.,-,.,.,-,.
Cc1ccc(N2C(=O)C(Cl)=C(NCCO)C2=O)c(C)c1,-,-,-,-,-,.
CCN1/C(=C/C=C/c2oc3ccc(-c4ccccc4)cc3[n+]2CC)Oc2ccc(-c3ccccc3)cc21,63,-,-,-,-,45
COc1ccc(NC(=O)CCCNC(=O)Cn2cnc3sc4c(c3c2=O)CCCC4)c(OC)c1,35,-,-,-,-,-
c1ccc2c(c1)Cn1nnnc1-2,33,.,-,-,.,-
Cc1nc(N)sc1-c1csc(Nc2ccccc2)n1,-,-,-,-,-,.
O=C(NNc1cccc(Cl)n1)Nc1ccc(Cl)cc1,-,-,-,-,-,.
CN1CC=C2C(C#N)=C(N)C(C#N)(C#N)C(c3ccsc3)C2C1 (centres undefined),15,-,-,-,-,-
Cc1cc(N(C)NC(=S)Nc2ccccc2)nc(C)n1,52,-,-,-,-,-
CCn1c(SCC(=O)Nc2cccc3ccccc23)nnc1-c1cccs1,.,-,.,.,-,.
COc1ccc(C(=O)Nc2nc3ccccc3s2)c(OC)c1,22,-,-,-,-,55
CC(C)C[C@H]1COc2cccc(F)c2S(=O)(=O)N1Cc1cn(Cc2ccc(C(F)(F)F)cc2)nn1,.,-,.,.,-,.
COC(=O)[C@]12C[C@H](CC(=O)NCc3cccs3)C(=O)N(Cc3ccco3)C1=C[C@H](COCc1ccccc1)O[C@@H]2C,.,-,.,.,-,.
